Hits are enriched below; roughly 1.5% of the tested compounds scored in any of these assays.
Cneo AK release = Cryptococcus neoformans cell lysis inducers, primary screen, AK release luminescence, single concentration; C. neoformans lysis, adenylate kinase release luminescence, 4 h; normalised: neutral wells 0, clomiphene wells 100; lysis activity, % at 15 µM; hit rate 0.2% among 360,000; AID 651654, 2012;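 active = mean lysis activity across replicates of at least 80%, whatever share of replicates individually reach that level; inactive = mean lysis activity below 80%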
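read-out = cell lysis signal | test system = log-phase Cryptococcus neoformans yeast cells | input = cells at 5 × 10^6 per mL | medium = fresh YPD growth medium | signal = luminescent adenylate kinase detection reagent | timing = 4 h at 37 °C static, read 1 h later | dosing = single dose | controls = Clomiphene as positive lysis control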
MITF TRPM1 HTS = activators of MITF-driven TRPM1 promoter reporter, primary screen, cell-based, SK-MEL-5, luciferase, single point; SK-MEL-5 TRPM1-promoter luciferase, 24 h; % of positive control, neutral wells = 0; activation, % at 12.5 µM; hit rate 0.75% among 300,000; AID 588334, 2011;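 active = mean activation of at least 80% with every replicate also reaching 80%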
PGC1a acetyl inh = inhibitors of PGC1a acetylation signal, primary screen, cell-based, U2OS, AlphaScreen, inhibitor mode. inhibition, % at 15.6 µM. AlphaScreen anti-acetyl-lysine; with virally co-expressed GCN5 acetyltransferase. AID 651687, 2012. hit rate 0.17% among 350,000;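 active = every replicate shows inhibition of at least 40%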
Wnt bcat act = Wnt/beta-catenin pathway activators, primary screen, cell-based, plate reader, single point; Wnt/beta-catenin reporter cell assay, activator; activation, % at 9.35 µM; hit rate 1.2% among 300,000; in the data active = activation above about 30%, passing the limit was not always enough
A number is an active result.

Results for O=C(CC1CC1)Nc1ccc2c(c1)[C@@H]1C[C@@H](CC(=O)NC3CCCC3)O[C@H](CO)[C@@H]1O2 ?
Cneo AK release: inactive; PGC1a acetyl inh: inactive

What do the screens show for `COC(=O)C[C@H]1CC[C@@H](NS(=O)(=O)c2ccccc2F)[C@@H](CO)O1`?
Cneo AK release: inactive; PGC1a acetyl inh: inactive

What do the screens show for `Cc1ccc(NC(=S)NCCc2ccccc2)nc1`?
MITF TRPM1 HTS: 84; PGC1a acetyl inh: inactive; Wnt bcat act: inactive

Results for COc1ccc(-c2cc(=O)c3c(O)cc(O)cc3o2)cc1 ?
Cneo AK release: inactive; MITF TRPM1 HTS: 112.4; PGC1a acetyl inh: inactive; Wnt bcat act: 63.8

Results for Cc1ccc(C)c(NC(=O)c2ccccc2NC(=O)C2CCCO2)c1 (configuration not stated) ?
MITF TRPM1 HTS: inactive; Wnt bcat act: 60.2

Results for Cc1ccc(NC(=O)c2oc3ccccc3c2NC(=O)C2CCCO2)cc1C (configuration not stated) ?
MITF TRPM1 HTS: 104; PGC1a acetyl inh: inactive; Wnt bcat act: 47

Results for CC=Cc1ccc2n(c1=O)C[C@@H]1[C@@H](CO)[C@H](C(=O)NCC3CC3)[C@H]2N1CCC (mixture of isomers) ?
Cneo AK release: inactive; PGC1a acetyl inh: inactive

How did N#Cc1ccc(-c2ccc3c(c2)[C@@H]2[C@@H](CCN2C(=O)Cc2ccccc2)[C@H](CO)N3)cc1 do in these assays?
Cneo AK release: inactive; PGC1a acetyl inh: inactive

Results for COc1cccc(-c2nc(-c3ccc(Br)o3)no2)c1 ?
Cneo AK release: inactive; MITF TRPM1 HTS: inactive; PGC1a acetyl inh: inactive; Wnt bcat act: 45.4

Results for O=C(Nc1ccc2c(c1)OCCO2)C1C(c2ccccc2)=Nc2ccccc2N1C(=O)c1cccnc1 (configuration not stated) ?
Wnt bcat act: 50.0

How did c1ccc(C(Cc2nc(-c3ccccn3)no2)c2ccccc2)cc1 do in these assays?
Cneo AK release: inactive; MITF TRPM1 HTS: inactive; PGC1a acetyl inh: inactive

How did COc1cc2ccccc2cc1C(=O)NC1CCC(C)CC1 (configuration not stated) do in these assays?
Cneo AK release: inactive; MITF TRPM1 HTS: 118; Wnt bcat act: 38

What do the screens show for `C[C@@H]1CN([C@H](C)CO)C(=O)c2cc(-c3ccccc3F)cnc2O[C@@H]1CN(C)C(=O)C1CCC1`?
Cneo AK release: inactive; PGC1a acetyl inh: inactive

What do the screens show for `C[C@@H]1CCCCO[C@H](CN(C)Cc2ccc3c(c2)OCO3)[C@@H](C)CN([C@@H](C)CO)C(=O)c2cc(NC(=O)Nc3ccc(C(F)(F)F)cc3)ccc2O1`?
Cneo AK release: inactive; PGC1a acetyl inh: 53

What do the screens show for `Clc1cccc(-c2ccc3ncnc(NCc4cccs4)c3c2)c1`?
Cneo AK release: inactive; MITF TRPM1 HTS: inactive; PGC1a acetyl inh: inactive; Wnt bcat act: 35

Results for CS(=O)(=O)N(CC1CCC1)C[C@@H]1N[C@@H](CO)[C@@H]1c1ccccc1 ?
Cneo AK release: inactive; PGC1a acetyl inh: inactive

Results for O=C(N[C@@H]1C=C[C@H](CC(=O)N2CCOCC2)O[C@H]1CO)c1cccc(F)c1 ?
Cneo AK release: inactive; PGC1a acetyl inh: inactive

Results for C[C@@H]1CN([C@@H](C)CO)C(=O)c2cc(NC(=O)c3ccccc3)ccc2O[C@@H](C)CCCCO[C@H]1CN(C)S(=O)(=O)c1cccs1 ?
Cneo AK release: inactive; PGC1a acetyl inh: inactive

What do the screens show for `CC(C)CC#Cc1ccc2c(c1)O[C@H](CN(C)C(=O)C1CCC1)[C@@H](C)CN([C@@H](C)CO)S2(=O)=O`?
Cneo AK release: 109; PGC1a acetyl inh: inactive

How did O=C(Nc1cccc(F)c1)N1CC(=O)N2[C@@H](CO)[C@@H](c3ccc(-c4ccc(F)cc4)cc3)[C@@H]2C1 do in these assays?
PGC1a acetyl inh: inactive

Results for CCNC(=S)Nc1ccc2ncoc2c1 ?
Cneo AK release: inactive; MITF TRPM1 HTS: inactive; PGC1a acetyl inh: inactive; Wnt bcat act: inactive

How did COc1ccc(-c2cn(CC3CCCCC3)nn2)cc1 do in these assays?
Cneo AK release: inactive; MITF TRPM1 HTS: 88; PGC1a acetyl inh: inactive; Wnt bcat act: inactive

Results for CC(C)c1cc2cc3ccc(=O)oc3cc2o1 ?
Cneo AK release: inactive; MITF TRPM1 HTS: 94.2; PGC1a acetyl inh: inactive; Wnt bcat act: inactive

How did O=c1c(N=Nc2ccccc2)c[nH]n1-c1ccccc1 do in these assays?
Cneo AK release: inactive; PGC1a acetyl inh: inactive; Wnt bcat act: 45

Results for Cc1cccc(-c2ccc([C@H]3[C@H](CO)N4CCCCN(C(=O)c5ccc6c(c5)OCO6)C[C@@H]34)cc2)c1 ?
Cneo AK release: 91.0; PGC1a acetyl inh: inactive

Results for NCC[C@@H]1CC[C@H](NC(=O)Nc2ccc(F)cc2)[C@H](CO)O1 ?
Cneo AK release: inactive; PGC1a acetyl inh: inactive

What do the screens show for `O=C(N[C@@H]1CC[C@H](CCNS(=O)(=O)c2ccc(F)cc2)O[C@H]1CO)c1cnccn1`?
Cneo AK release: inactive; PGC1a acetyl inh: inactive

What do the screens show for `COc1cc(NC(=S)NC(=O)C(C)C)ccc1NC(=O)c1cc2ccccc2o1`?
Cneo AK release: inactive; MITF TRPM1 HTS: inactive; PGC1a acetyl inh: inactive; Wnt bcat act: inactive

What do the screens show for `c1ccc(SCc2nc(-c3cccnc3)no2)cc1`?
Cneo AK release: inactive; MITF TRPM1 HTS: 108.5; PGC1a acetyl inh: inactive

Results for CCn1cnc2c(Nc3cccc(Cl)c3)nc(C#N)nc21 ?
Cneo AK release: inactive; MITF TRPM1 HTS: 112; Wnt bcat act: 46

What do the screens show for `CO[C@H]1CN(C)C(=O)c2cc(NS(C)(=O)=O)ccc2OC[C@H](C)N(CC2CC2)C[C@@H]1C`?
Cneo AK release: inactive; PGC1a acetyl inh: inactive

Results for O=C(CN1CCOCC1)N[C@H]1CC[C@@H](CCNC(=O)C2CCCC2)O[C@@H]1CO ?
Cneo AK release: inactive; PGC1a acetyl inh: inactive

How did CCCCNC(=O)Nc1nc2ccccc2s1 do in these assays?
MITF TRPM1 HTS: inactive; PGC1a acetyl inh: inactive; Wnt bcat act: inactive

Results for COc1cc(NC(=O)CC(C)C)ccc1NC(=O)c1ccco1 ?
Cneo AK release: inactive; MITF TRPM1 HTS: inactive; PGC1a acetyl inh: inactive; Wnt bcat act: inactive

Results for Cn1c(=O)c2cc(S(=O)(=O)NCCC(=O)NCc3ccccc3Cl)ccc2n(C)c1=O ?
Cneo AK release: inactive; MITF TRPM1 HTS: inactive; PGC1a acetyl inh: 47

Results for CO[C@H]1CN(C)C(=O)c2ccc(NS(C)(=O)=O)cc2OC[C@@H](C)N(C(=O)C2CCOCC2)C[C@H]1C ?
Cneo AK release: inactive; PGC1a acetyl inh: inactive

How did COc1cccc(S(=O)(=O)N[C@@H]2CC[C@@H](CCNC(=O)Nc3cc(F)ccc3F)O[C@@H]2CO)c1 do in these assays?
Cneo AK release: inactive; PGC1a acetyl inh: inactive

Results for COC(=O)c1c(-c2ccccc2)csc1NC(=O)c1ccco1 ?
Cneo AK release: inactive; MITF TRPM1 HTS: 105.4; PGC1a acetyl inh: inactive

What do the screens show for `COc1ccc(-c2nc3n(c2C)Cc2ccccc2-3)cc1`?
Wnt bcat act: 46.2

What do the screens show for `O=C1C(Cl)=C(Nc2ccc3cn[nH]c3c2)C(=O)c2ccccc21`?
Cneo AK release: inactive; MITF TRPM1 HTS: inactive; PGC1a acetyl inh: 55; Wnt bcat act: inactive

What do the screens show for `CSc1ccccc1OCc1cc(C(=O)N(C)Cc2ccc(C)o2)no1`?
Cneo AK release: inactive; MITF TRPM1 HTS: 99; PGC1a acetyl inh: inactive; Wnt bcat act: inactive
